Lipid droplet = hepatic lipid droplet formation modulation; AML12 mouse hepatocytes, oleate lipid droplets, BODIPY imaging; inhibition, % at 6.5 µM; actives 0.4% (n = 240,000); AID 1656;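 active = lipid droplet intensity inhibited by at least 50%, with more than 500 cells counted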
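Assay system: AML12 hepatocytes (mouse) / Also added: 100 µM oleic acid challenge / Times: overnight treatment with compound plus oleate / Detection: high-content imaging of BODIPY-stained droplets and DAPI nuclei / Evaluation: % inhibition of lipid droplet signal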
MrgX1 agonist = human MrgX1 receptor agonism, primary screen | MrgX1-HEK293 cells, Fluo-4 calcium fluorescence, agonist mode; hits give high values | actives 0.44% (n = 310,000) | AID 588627 | Q96LB2 | B-score at 10 µM;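 active = calcium response B-score plate-corrected fluorescence ratio at least 3 library SD, with starting fluorescence B-score inside 5 SD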
Target sequence (Q96LB2 whole entry, looked up): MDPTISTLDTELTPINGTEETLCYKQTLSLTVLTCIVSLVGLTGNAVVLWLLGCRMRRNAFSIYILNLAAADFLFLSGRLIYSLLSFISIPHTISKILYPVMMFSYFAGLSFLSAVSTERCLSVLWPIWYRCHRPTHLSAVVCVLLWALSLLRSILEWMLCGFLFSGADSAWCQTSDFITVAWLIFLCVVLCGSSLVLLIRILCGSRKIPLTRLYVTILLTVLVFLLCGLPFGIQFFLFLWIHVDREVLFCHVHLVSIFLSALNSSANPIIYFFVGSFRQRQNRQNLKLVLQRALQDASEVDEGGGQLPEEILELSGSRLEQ
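Assay system: stable human MrgX1 HEK293 cell line. Quantity: 15,000 cells per well. Schedule: cells plated overnight, dye loaded 0.5 h 37 °C, 0.5 h room temperature. Detection: Fluo-4 NW calcium-flux fluorescence, kinetic read. Read-out basis: peak-minus-minimum fluorescence over baseline, converted to B scores. Control set: positive and negative control wells on each plate.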
MrgX1 antagonist = blocks BAM8-22 activation of human MrgX1 receptor. Q96LB2. MRGX1-HEK293 calcium flux, Fluo-4, BAM8-22 antagonism; hits give low values. B-score at 10 µM. actives 1.3% (n = 310,000). AID 588676;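 active = calcium-response B-score plate-corrected more than 3 library SD below zero, starting fluorescence within 5 deviations, no agonist response on first addition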;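 also: peak minus trough fluorescence over baseline after final BAM8-22 challenge near maximal dose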
MrgX1 allo act = allosterically activates human MrgX1 receptor signaling; Q96LB2; MrgX1-HEK293, Fluo-4 calcium flux, FDSS; hits give high values; B-score at 10 µM; actives 0.63% (n = 310,000);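 active = plate-corrected calcium response at least 3 library SD above typical, normal starting fluorescence, not activating the receptor alone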;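 also: compound read alongside a low EC10 to EC30 dose of BAM8-22 agonist; peak minus trough fluorescence over baseline measured at the second addition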
RGS4 inh = human RGS4 inhibition. B-score at 10 µM. P49798. HEK293 M3R/RGS4 inducible, Fluo-4 calcium flux; hits give high values; triggered by carbachol at its EC20. actives 0.45% (n = 310,000). AID 463165;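 active = B-score, a plate-corrected calcium signal, over three deviations above library mean, with baseline fluorescence within five deviations of library mean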;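 also: RGS4 expression induced by doxycycline in cells with stable M3 receptor; B-score is computed from the integrated fluorescence ratio over baseline after carbachol; higher B-score means a larger calcium signal and so more RGS4 inhibition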
Target sequence (P49798 whole entry, looked up): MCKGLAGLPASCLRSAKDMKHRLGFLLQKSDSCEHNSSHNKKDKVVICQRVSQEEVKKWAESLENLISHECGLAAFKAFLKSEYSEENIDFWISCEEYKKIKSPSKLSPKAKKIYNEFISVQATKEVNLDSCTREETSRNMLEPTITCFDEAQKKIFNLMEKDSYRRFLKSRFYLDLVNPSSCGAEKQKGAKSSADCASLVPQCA
RGS4 act = RGS4 potentiation or activation | HEK293 M3R/inducible RGS4, carbachol calcium flux Fluo4; hits give low values | B-score at 10 µM | actives 0.92% (n = 310,000) | AID 463111;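 active = B-score of the integrated calcium signal more than 4 SD below the library mean, with starting fluorescence not abnormally high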;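 also: negative B-score means reduced calcium response which marks RGS4 activation or potentiation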
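Test system: HEK293 cells with stable M3R and inducible RGS4; also added: carbachol at ECmax as muscarinic agonist stimulus; schedule: dye loading 30 min 37 °C, buffer rest 30 min RT; technique: kinetic calcium fluorescence imaging with Fluo4-AM dye, 2 µM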
Of the large screens only hits and unclear results are named; the others gave an inactive call. This is a sample that favours compounds with a hit; in the whole collection about 3.8% have one here.

Cc1cc(=O)oc2c1ccc1oc(/C(=N/O)c3ccccc3)c(C)c12	none
Cc1cc(C)cc(OCCn2nnc3ccccc32)c1	none
O=C(O)c1ccccc1-c1ccccc1C(=O)Nc1ccc(-c2nc3cc(Cl)ccc3o2)cc1	MrgX1 antagonist -5.55
CN(C)/C=C1\SC(=S)N(c2ccc(F)cc2)C1=O	none
CCCn1nc([N+](=O)[O-])c(C(C#N)c2nc3ccccc3s2)c(Cl)c1=O (configuration not stated)	MrgX1 agonist 29
Cc1cccc(Oc2ncnc(N)c2[N+](=O)[O-])c1C	none
CCOc1ccc(CCNC(=O)COC(=O)CSc2ccccc2C)cc1OCC	none
COc1cc(/C=C/C(=O)c2ccc3c(c2)OCCO3)cc(Br)c1OCC(=O)N(C)C	MrgX1 antagonist -5.6
CNC(=O)c1ccc(=O)n(Cc2cccc(C(F)(F)F)c2)c1	none
Cc1cccn2c(=O)c3cc(C(=O)NC4CCCC4)c(=N)n(CCc4ccccc4)c3nc12	RGS4 act -8.1
O=C1C2C3C=CC(C3)C2C(=O)N1/N=C/c1cn(Cc2ccccc2)c2ccccc12 (configuration not stated)	none
C(=C\n1nnc2ccccc21)/c1ccc[nH]1	none (no result: Lipid droplet)
O=C(NCCc1ccc(Cl)cc1)c1ccc(CS(=O)Cc2ccccc2Cl)o1 (configuration not stated)	RGS4 act -8.4
CCOc1cc(N2CCOCC2)c(OCC)cc1NC(=O)COC(=O)/C=C/c1ccc(OC(F)F)cc1	none (no result: Lipid droplet)
O=C(/C(=C(\[O-])c1ccccc1)[n+]1ccc2ccccc2c1)c1ccc([N+](=O)[O-])cc1	MrgX1 antagonist -5.7
c1ccc(CCCN2CCN(c3ccccc3)CC2)cc1	none
Cc1nc(N/N=C/c2cccc(F)c2)cc(N2CCOCC2)n1	none
N#CCC(=O)N1CCN(C=O)CC1	MrgX1 antagonist -5.5
CCc1nnc(NC(=O)CSc2nnc(CCc3nc4ccccc4[nH]3)n2C)s1	none (no result: Lipid droplet)
CC(C)(C)c1ccc(-c2nc(C=O)c3ccccn23)cc1	none (no result: Lipid droplet)
COc1ccc(C2Nc3ccccc3C(=O)N2c2ccc(C)cc2)cc1Cn1nnc2ccccc21 (configuration not stated)	MrgX1 allo act 23 (no result: Lipid droplet)
O=C(CN1C(=O)S/C(=C\c2cc(Cl)c(O)c(Cl)c2)C1=O)Nc1ccccc1	MrgX1 agonist 27.3
O=C1CC(c2ccc(F)cc2)Sc2nc(C34CC5CC(CC(C5)C3)C4)nn21 (configuration not stated)	none
CCc1ccc(CN2CCC(Oc3ccc(C(=O)N4CCCCC4)cc3)CC2)cc1	RGS4 act -7.2
COc1cc(/C=C2\SC(=S)N(CCC(=O)Nc3ccccc3)C2=O)cc(OC)c1OC	none
O=C(NC1CCCCC1)c1cc(N2C(=O)CCC2=O)ccc1Cl	none (no result: Lipid droplet)
C/C(=C\C(=O)c1ccc(Br)cc1)Nc1ccc(Cl)cc1	RGS4 act -7.2
CCN(CC)S(=O)(=O)c1ccc(OC)c(NC(=O)C(Cc2ccccc2)N2C(=O)c3ccccc3C2=O)c1 (configuration not stated)	none
CCN(CC)CCOC(=O)c1ccc(NC(=O)/C=C/c2cccs2)cc1	RGS4 act -7.1
O=[N+]([O-])c1ccc(C2=NN(c3ccccc3)C(c3ccco3)C2)cc1 (configuration not stated)	RGS4 act -7.16 (no result: MrgX1 agonist, MrgX1 antagonist, MrgX1 allo act)
O=C1c2ccccc2C(=O)c2c1ccc(C(=O)N1CCCCC1)c2NCCO	MrgX1 allo act 7 (no result: Lipid droplet)
Cc1cc2ccccn2c1C(=O)c1ccc(Cl)c([N+](=O)[O-])c1	none
COc1ccc2sc(N(CCCN(C)C)C(=O)c3ccc(S(=O)(=O)N4CCCC4)cc3)nc2c1	RGS4 act -7.2 (no result: Lipid droplet)
COCc1nnc(NC(=O)c2c(-c3c(Cl)cccc3Cl)noc2C)s1	none
CSc1cccc(NC(=O)/C=C/c2ccco2)c1	MrgX1 allo act 6.54
CC(C)c1ccc(CC(C)C2C3=C(CCCC3=O)OC3=C2C(=O)CCC3)cc1 (configuration not stated)	none
CCCc1cc(-c2[nH]ncc2-c2ccc3c(c2)OCCCO3)c(O)cc1O	RGS4 act -7.93

Assay outcomes (PubChem BioAssay)
